Data taken from ChEMBL document CHEMBL1152799, “Mixed kappa/mu opioid receptor agonists: the 6 beta-naltrexamines” (J Med Chem, 2009).
pEC50, pKi: −log10 of the molar value. The source made the active and inactive calls. The calls are words filed in the database; no cut-off is given here.

Key:
Mu-type opioid receptor [1] = molecular target: T1, Mu-type opioid receptor (Rattus norvegicus, UniProt P33535); assay: Displacement of [3H]diprenorphine from rat mu opioid receptor expressed in rat C6 cell membrane by liquid scintillation and luminescence counter
[2] = molecular target: T2, Kappa-type opioid receptor (Homo sapiens, UniProt P41145); assay: Displacement of [3H]diprenorphine from human kappa opioid receptor expressed in CHO cell membrane by liquid scintillation and luminescence counter
Mu-type opioid receptor [3] = molecular target: T1, Mu-type opioid receptor; assay: Agonist activity at rat mu opioid receptor expressed in rat C6 cell membrane assessed as stimulation of [35S]GTPgammaS binding; type: functional, cell membranes
Procedure, shortened: (§1)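 Membranes from CHOκ (human KOR, grown in DMEM-F12) or C6μ (rat MOR, DMEM) cells, 20 μg, incubated 60 min at 25 °C in 20 mM Tris-HCl pH 7.4, 5 mM MgCl2, 100 mM NaCl, 2.2 mM fresh DTT, 30 μM GDP, 0.1 nM [35S]GTPγS with compound; filtered on GF/C, scintillation counting; efficacy versus U69593 (KOR) or DAMGO (MOR); mean ± SEM of three experiments.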

[4] = molecular target: Mu-type opioid receptor (Rattus norvegicus) (UniProt P33535); assay: Agonist activity at rat mu opioid receptor expressed in rat C6 cell membrane assessed as stimulation of [35S]GTPgammaS binding relative to DAMGO; type: functional, cell membranes; procedure, shortened: as §1
[5] = molecular target: T2, Kappa-type opioid receptor; assay: Agonist activity at human kappa opioid receptor expressed in CHO cell membrane assessed as stimulation of [35S]GTPgammaS binding; type: functional, cell membranes; procedure, shortened: as §1
[6] = molecular target: T2, Kappa-type opioid receptor; assay: Agonist activity at human kappa opioid receptor expressed in CHO cell membrane assessed as stimulation of [35S]GTPgammaS binding relative to U69593; type: functional, cell membranes; procedure, shortened: as §1
[7] = molecular target: Mu-type opioid receptor (Rattus norvegicus) (UniProt P33535); assay: Antagonist activity at rat mu opioid receptor expressed in rat C6 cell membrane assessed as DAMGO-stimulated of [35S]GTPgammaS binding; type: functional, cell membranes
Procedure, shortened: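 C6 glioma membranes with stably expressed rat MOR; antagonism of DAMGO-stimulated [35S]GTPγS binding reported as Ke; incubation 60 min, 25 °C, in Tris-HCl pH 7.4 with MgCl2, NaCl, DTT, 30 μM GDP, 0.1 nM [35S]GTPγS; filtration and scintillation read-out.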

Chain of Mu-type opioid receptor (Rattus norvegicus) (P33535 whole entry): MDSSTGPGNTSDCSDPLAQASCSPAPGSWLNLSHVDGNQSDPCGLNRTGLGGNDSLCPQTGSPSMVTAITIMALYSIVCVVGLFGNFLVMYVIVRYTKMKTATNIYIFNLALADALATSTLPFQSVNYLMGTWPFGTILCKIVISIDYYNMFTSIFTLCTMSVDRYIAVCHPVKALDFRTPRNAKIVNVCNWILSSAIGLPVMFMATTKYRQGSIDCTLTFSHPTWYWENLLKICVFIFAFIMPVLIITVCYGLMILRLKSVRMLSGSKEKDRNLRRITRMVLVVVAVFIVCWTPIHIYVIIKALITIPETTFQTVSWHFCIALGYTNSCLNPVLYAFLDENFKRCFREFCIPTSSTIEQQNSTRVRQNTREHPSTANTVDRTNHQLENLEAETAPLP
T1 sequence (P33535 whole entry): as above
T2 sequence (P41145 whole entry): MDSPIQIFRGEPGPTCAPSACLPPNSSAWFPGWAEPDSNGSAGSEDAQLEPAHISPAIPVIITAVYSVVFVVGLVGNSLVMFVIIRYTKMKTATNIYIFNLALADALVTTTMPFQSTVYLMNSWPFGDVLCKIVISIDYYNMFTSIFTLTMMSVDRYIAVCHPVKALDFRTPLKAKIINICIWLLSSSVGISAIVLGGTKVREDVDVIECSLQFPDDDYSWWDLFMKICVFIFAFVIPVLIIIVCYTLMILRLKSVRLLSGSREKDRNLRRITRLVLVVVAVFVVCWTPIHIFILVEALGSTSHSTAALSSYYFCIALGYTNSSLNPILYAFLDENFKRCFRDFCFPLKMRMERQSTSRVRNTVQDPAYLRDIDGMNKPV

| SMILES | pKi (Mu-type opioid receptor [1]) | pKi [2] | pEC50 (Mu-type opioid receptor [3]) | Activity [4] | pEC50 [5] | Activity [6] | Ke [7] |
| --- | --- | --- | --- | --- | --- | --- | --- |
| C=CCO[C@@]12CC[C@@H](NC(=O)/C=C/c3ccccc3)[C@@H]3Oc4c(O)ccc5c4[C@@]31CCN(CC1CC1)[C@@H]2C5 | 9.60 | 9.92 | 9.22 | 39% | 10.10 | 120% |  |
| O=C(/C=C/c1ccccc1)N[C@@H]1CC[C@@]2(OCc3ccccc3)[C@H]3Cc4ccc(O)c5c4[C@@]2(CCN3CC2CC2)[C@H]1O5 | 9.80 | 9.07 | 8.70 | 19% | 9.11 | 97% |  |
| CC(=O)O[C@@]12CC[C@@H](NC(=O)/C=C/c3ccccc3)[C@@H]3Oc4c(O)ccc5c4[C@@]31CCN(CC1CC1)[C@@H]2C5 | 9.68 | 9.23 | 9.00 | 19% | 8.62 | 97% |  |
| O=C(/C=C/c1ccccc1Cl)N[C@@H]1CC[C@@]2(O)[C@H]3Cc4ccc(O)c5c4[C@@]2(CCN3CC2CC2)[C@H]1O5 | 10.10 | 9.57 | 7.92 | 17% | 9.40 | 97% |  |
| O=C(/C=C/c1ccccc1)N[C@@H]1CC[C@@]2(OC(=O)Cc3ccccc3)[C@H]3Cc4ccc(O)c5c4[C@@]2(CCN3CC2CC2)[C@H]1O5 | 9.55 | 9.59 | 8.89 | 41% | 9.31 | 76% |  |
| O=C(/C=C/c1ccccc1)N[C@@H]1CC[C@@]2(OC(=O)c3ccccc3)[C@H]3Cc4ccc(O)c5c4[C@@]2(CCN3CC2CC2)[C@H]1O5 | 9.38 | 8.96 |  | inactive | 8.01 | 26% | 0.41 nM |
| O=C(/C=C/c1ccccc1)N[C@@H]1CC[C@@]2(O)[C@H]3Cc4ccc(O)c5c4[C@@]2(CCN3CC2CC2)[C@H]1O5 | 9.77 | 10.37 | 8.74 | 21% | 9.92 | 100% |  |
| COc1ccccc1/C=C/C(=O)N[C@@H]1CC[C@@]2(O)[C@H]3Cc4ccc(O)c5c4[C@@]2(CCN3CC2CC2)[C@H]1O5 |  |  |  | 21% |  | 105% |  |
| O=C(/C=C/c1ccccc1[N+](=O)[O-])N[C@@H]1CC[C@@]2(O)[C@H]3Cc4ccc(O)c5c4[C@@]2(CCN3CC2CC2)[C@H]1O5 | 9.46 | 9.52 | 9.16 | 6.7% | 8.72 | 81% |  |
| O=C(/C=C/c1cccc([N+](=O)[O-])c1)N[C@@H]1CC[C@@]2(O)[C@H]3Cc4ccc(O)c5c4[C@@]2(CCN3CC2CC2)[C@H]1O5 | 9.96 | 9.44 | 9.74 | 20% | 9.92 | 100% |  |
